Compound activity as filed in PubChem BioAssay.
A selection: hits, their analogues and other compounds. The true share with any hit is near 2.2%.
V-ATPase pHluor: alters yeast V-ATPase proton transport | response, % at 10 µM | AID 504577 | S. cerevisiae, pHLuorin cytosolic pH fluorescence | actives 0.37% (n = 350,000); in the data active = response mostly above about 7.3%, no sharp cut-off; inactive = mostly below about 5.4%; also: actives read high
Exocytosis inh: lytic granule exocytosis inhibition. TALL-104 LAMP-1 surface exposure, flow cytometry; cells stimulated with thapsigargin and PMA. actives 0.66% (n = 360,000). inhibition, % at 10 µM. AID 651702;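 active = inhibition above about 55%, limit read from the data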
ARFGAP1 inh: inhibits rat ARF GTPase activating protein 1 | Arfgap1-stimulated ARF1 GTP hydrolysis, GDP FP detection | inhibition, % at 16.5 µM | actives 0.26% (n = 360,000) | AID 651572;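 active = inhibition above a per-plate limit, mean inhibition of low control wells plus 3 SD, cut at about 25% in these data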;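 also: 0% = DMSO wells with enzyme and 100% = wells lacking Arfgap1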
Target sequence (Q62848 1-136 limits assumed): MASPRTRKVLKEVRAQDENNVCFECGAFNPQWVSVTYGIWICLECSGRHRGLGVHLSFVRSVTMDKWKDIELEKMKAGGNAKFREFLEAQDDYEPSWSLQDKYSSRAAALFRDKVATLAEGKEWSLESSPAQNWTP
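Material: truncated rat Arfgap1 GAP domain; Incubation: compound-enzyme preincubation 20 min, reaction 120 min, detection 60 min, 25 °C; Read-out: percent inhibition of Arfgap1-stimulated GTP hydrolysis; Technique: FP, GDP Alexa 633 tracer displaced from anti-GDP antibody, 620/688 nm; Controls: No-Arfgap1 wells (100%) versus DMSO full-reaction wells (0%); Replication: single well per compound.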
NRP1-CendR mod: alters CendR peptide binding to human NRP-1 | O14786 | FAM-RPARPAR peptide binding to NRP-1, fluorescence polarization | inhibition, % at 25 µM | actives 0.85% (n = 360,000) | AID 602438;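 active = inhibition or corrected inhibition above about 18%, plus a signal ratio from 0.5 to 1.5, limit read from the data, passing the limit was not always enough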
ASAP1 GAP inh: inhibitors of human ASAP1 ArfGAP activity. Q9ULH1. actives 0.19% (n = 360,000). inhibition, % at 16.5 µM. AID 624377. ASAP1-stimulated ARF1 GTP hydrolysis, GDP FP detection; in the data active = inhibition above about 25%;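 also: 0% = vehicle with enzyme and substrate and 100% = no enzyme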
Target sequence (Q9ULH1 325-724 limits assumed): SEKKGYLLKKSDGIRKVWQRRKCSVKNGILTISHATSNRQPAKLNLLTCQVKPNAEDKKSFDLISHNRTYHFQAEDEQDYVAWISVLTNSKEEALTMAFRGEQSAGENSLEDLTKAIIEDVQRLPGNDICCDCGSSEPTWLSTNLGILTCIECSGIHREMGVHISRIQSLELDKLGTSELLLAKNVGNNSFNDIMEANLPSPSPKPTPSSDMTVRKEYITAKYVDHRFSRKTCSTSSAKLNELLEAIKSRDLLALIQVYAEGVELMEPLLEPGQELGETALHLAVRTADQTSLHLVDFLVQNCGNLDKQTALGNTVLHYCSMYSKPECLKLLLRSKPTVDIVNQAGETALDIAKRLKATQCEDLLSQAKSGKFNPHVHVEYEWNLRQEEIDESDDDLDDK
The depositor's hits bear a star; . = not tested or not shown.

SMILES | V-ATPase pHluor | Exocytosis inh | ARFGAP1 inh | NRP1-CendR mod | ASAP1 GAP inh
Cc1cc(C)cc(N(C(=O)CNC(=O)c2ccco2)C(C(=O)NC2CCCCC2)c2ccncc2)c1 (centres undefined) | 2 | -2 | 4 | 22* | -7
Cc1cc(C)c(C)c(S(=O)(=O)N2CCC(C(=O)NCCCN3CCCC3=O)CC2)c1C | -7 | 0 | 9 | -5 | -11
CC1COc2c3ccccc3nn21 (centres undefined) | . | -6 | 3 | -12 | -8
CC(OC(=O)c1ccc([N+](=O)[O-])o1)C(=O)Nc1nc(-c2ccc(F)c(F)c2)cs1 (centres undefined) | 0 | -1 | 11 | -7 | -2
CC(C)(C)NC(=O)CN(C(=O)c1snc(C(=O)NC2CCCCC2)c1N)c1ccc(F)cc1 | -5 | 8 | 5 | -2 | -1
CCCC1NC(=O)c2cccnc2-n2c1nc1ccc(C)cc1c2=O (centres undefined) | 0 | -4 | -3 | -12 | -3
Cc1cc(Oc2cccc3c2S(=O)(=O)N([C@H](C)c2ccccc2)C[C@@H](COCc2ccccc2)O3)cc(C)c1C | . | . | 8 | . | -4
CC1(C(=O)NS(=O)(=O)c2cccs2)CCN1C(=O)C1CCCCC1 (centres undefined) | . | 1 | -3 | -5 | -5
CCN1/C(=C\c2ccc3cc(C)ccc3[n+]2CC)Sc2cc(C)c(C)cc21 | 3 | 73* | 10 | -226 | 10
Cc1cccc(OC(C)C(=O)NCc2ccc(S(N)(=O)=O)cc2)c1 (centres undefined) | -1 | 12 | -1 | 4 | -12
O=C(NCC1COc2ccccc2O1)Nc1ccccc1F (centres undefined) | -2 | 4 | 4 | 19* | 0
O=C1C(Cl)=C(N2CCC(C(=O)O)CC2)C(=O)c2ccccc21 | 1 | 38 | . | 35* | .
Cc1noc(C)c1C(=O)Nc1cc(S(=O)(=O)N2CCCCC2)ccc1N(C)C | -3 | -5 | 16 | 10 | -7
COC(=O)c1cccc(C23CC4(C2)[C@H](CN(Cc2ccc(C(F)(F)F)cc2)[C@@H]4c2ccccc2)C3c2ccc(Cl)nc2)c1 (some centres undefined) | -1 | 77* | 9 | -7 | 8
COC(=O)CCC(=O)OC1(C)C(=O)C=C2C=C(C3CC3)N(CCCCO)C=C2C1=O (centres undefined) | -2 | -16 | 0 | 21* | 17
C=C1C[C@@]23CCC4[C@@](C)(CCC[C@@]4(C)C(=O)OC)C2CC[C@]1(OC(C)=O)C3 (some centres undefined) | -4 | -17 | -4 | 30* | -5
N#Cc1ccc(COC(=O)c2cnc(Cl)c(Cl)c2)cc1 | 1 | 26 | 3 | 25* | -5
COc1ccc(-n2nnc3c(SCC(=O)NCc4ccco4)ncnc32)cc1 | -2 | 8 | 21 | 36* | -4
O=S(=O)(C(=CNc1ccccc1)S(=O)(=O)c1ccccc1)c1ccccc1 | -1 | -4 | 3 | 2 | 0
Cc1ccc(Cn2c(SCC(=O)N(C)C3CCS(=O)(=O)C3)nc3ccccc3c2=O)cc1 (centres undefined) | -2 | 4 | 3 | 2 | 0
COC(=O)c1cc2c(c3c4ccccc4n(S(=O)(=O)c4ccc(C)cc4)c13)C(=O)N(C)C2 | . | . | 2 | . | 6
COC(=O)N1Cc2ccnnc2CC1c1ccccc1-c1ccc(F)cc1 (centres undefined) | . | . | -4 | . | -10
COc1ccc(NC(=O)C2Cc3c(-c4ccco4)ccnc3O2)cc1OC (centres undefined) | . | 2 | 0 | -3 | 6
CCC(=O)N1CCN(c2ccccc2NC(=O)c2ccc(-c3cccc([N+](=O)[O-])c3)o2)CC1 | -1 | 2 | -5 | -2 | -4
COc1ccc(C)cc1-n1nnnc1SC(C)C(=O)NC1CCCC1 (centres undefined) | 5 | 0 | -1 | 6 | 14
SMILES | V-ATPase pHluor | Exocytosis inh | ARFGAP1 inh | NRP1-CendR mod | ASAP1 GAP inh
Cc1ccccc1Nc1nc(N)nc(CSc2nnnn2-c2ccccc2)n1 | 13* | -4 | -11 | -4 | -1
Cc1ccc(CN2CCN(Cc3c(C)nn(C(C)C)c3C)CC2CCO)o1 (centres undefined) | -1 | -1 | 1 | 18* | -5
O=C(Nc1ccccc1Cl)c1cccs1 | 1 | -4 | -8 | 26* | -4
COC(=O)[C@@]1(Cc2ccc(OC)cc2)[C@H]2c3cc(C(=O)N4CCCC4)n(CCN4CCOCC4)c3C[C@H]2CN1C(=O)c1ccccc1 | . | 0 | -6 | 23* | 1
Cc1ccc(NC(=O)[C@H](CC(C)C)NC(=O)[C@@H]2Cc3ccccc3CN2)cc1 | 0 | 4 | -1 | 21* | 1
CCCCc1c(-c2ccccc2OC)ncn1Cc1cccc(C)c1 | . | . | 2 | . | 19
CC(C)(C)n1cnc2cc(NC(=O)c3ccccc3)ccc21 | 1 | -7 | 0 | 23* | 1
CN1CCCc2cc3c(C(F)(F)F)cc(=O)oc3nc21 | 7 | 3 | 1 | 38* | 3
CC(C)(C)n1nc(-c2ccc(F)cc2)c2c(N)ncnc21 | 3 | -1 | 6 | 67* | -7
CCCCn1c(SCC(=O)Nc2cc(C)on2)nnc1-c1cccnc1 | -3 | -3 | 6 | 22* | 7
CC(=O)Oc1cccc(C(=O)Nc2ccccc2C(=O)N2CCCC2)c1 | -2 | 3 | 0 | 20* | 4
Cc1cc(C)n2c(NC3CCCC3)c(-c3ccc(F)cc3)nc2n1 | . | -1 | 7 | -16 | 0
COc1ccc2c(c1)[C@H]1[C@H](CO2)[C@H](c2ccccc2)[C@]2(C)C(=O)N(Cc3ccc(C)cc3)CC(=O)N12 | 1 | -5 | . | -2 | .
COCCN(CCOC)C(=O)[C@@H](Cc1ccccc1)NC(=O)[C@H]1O[C@@H](n2ccc(N)nc2=O)[C@H](O)[C@@H]1O | . | . | -3 | . | 3
CC(=O)c1ccc(OCC(O)COc2ccc(C(C)=O)cc2)cc1 | 1 | 0 | 15 | -1 | 3
Cc1cc(NC(=O)CCC(=O)N(c2ccc(F)cc2)C(C(=O)NC2CCCC2)c2cccnc2)no1 (centres undefined) | 1 | -17 | 0 | 11 | 1
COc1ccc(/C=C\C(=O)NCC(=O)N/N=C/c2ccc(O)cc2O)cc1 | 1 | -5 | 0 | 8 | 14
CCOC(=O)CC1(O)CSc2nc(N)cc(=O)n21 (centres undefined) | . | . | 4 | . | -1
O=C1c2cccc3c([N+](=O)[O-])ccc(c23)C(=O)N1c1nccs1 | -32 | 85* | 7 | 0 | 3
C=CCN1CCCC1CNC(=O)c1cc2[nH]nnc2cc1OC (centres undefined) | 15* | -4 | 21 | -18 | 6
NC1=NC[C@@H](Cc2ccc(O)cc2)N1CCCCC1CCCCC1 | -3 | -8 | 9 | 31* | -2
Cc1cc(C)cc(OCC(=O)Nc2ccc(-n3cnnn3)cc2)c1 | 1 | 1 | -3 | 5 | 1
